Experimental data from ChEMBL document CHEMBL4017524, “A Novel Arylurea Fatty Acid That Targets the Mitochondrion and Depletes Cardiolipin To Promote Killing of Breast Cancer Cells” (J Med Chem, 2017).
Activity calls are given as the source filed them.

How the values were obtained:
[1] = tested on: MDA-MB-231; experiment: Cell cycle arrest in human MDA-MB-231 cells at 10 uM after 24 hrs by propidium iodide staining based flow cytometric analysis
[2] = tested on: MDA-MB-231; experiment: Cytotoxicity against human MDA-MB-231 cells assessed as decrease in cell viability at 40 uM after 48 hrs by crystal violet staining based assay; assay type: functional
[3] = tested on: MDA-MB-231; experiment: Induction of apoptosis in human MDA-MB-231 cells at 10 uM after 48 hrs by annexin VFITC/7AAD staining based flow cytometry; assay type: functional, cell-based
Outline: (§1)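 Annexin V-FITC/7AAD flow cytometry of cells after 48 h at 10 µM. Quadrants: E4 annexin V only (early apoptotic), E2 dual-stained (late apoptotic), E1 7AAD only, E3 unstained (viable). Compared with DMSO control. Mean±SEM from three experiments.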

[4] = tested on: MDA-MB-231; experiment: Cytotoxicity against human MDA-MB-231 cells assessed as decrease in ATP production at 10 uM after 24 to 48 hrs by CellTiter-Glo luminescent assay; assay type: functional, cell-based
[5] = tested on: MDA-MB-231; experiment: Induction of apoptosis in human MDA-MB-231 cells assessed as mitochondrial membrane disruption by measuring red to green fluorescence ratio at 10 uM after 24 hrs by JC-1 staining based microscopic method relative to control; assay type: functional
Outline: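 Cells exposed for 24 h at 10 µM, then stained with the cationic dye JC-1. Red (aggregate, intact inner membrane) to green (monomer) fluorescence ratio expressed relative to DMSO control. Mean±SEM of three experiments.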

[6] = tested on: MDA-MB-231; experiment: Induction of apoptosis in human MDA-MB-231 cells assessed as increase in caspases 3/7 activity at 10 uM after 48 hrs by Caspase-Glo assay; assay type: functional, cell-based
[7] = tested on: MDA-MB-231; experiment: Cytotoxicity against human MDA-MB-231 cells assessed as decrease in cell adherence at 40 uM after 48 hrs by crystal violet staining based assay; assay type: functional
[8] = tested on: MCF-10A; experiment: Cytotoxicity against human MCF10A cells assessed as decrease in ATP production at 10 to 20 uM after 48 hrs by CellTiter-Glo luminescent assay; assay type: cell-based
[9] = tested on: MDA-MB-231; experiment: Induction of mitochondrial membrane disruption in human MDA-MB-231 cells assessed as mitochondrial cardiolipin level at 14 uM after 24 hrs in presence of oleic acid; assay type: functional, cell-based
[10] = tested on: Mus musculus; experiment: Toxicity in Balb/c nude mouse assessed as change in body weight at 2.5 to 40 mg/kg, ip qd for 5 days; assay type: organism-based; details: in vivo, 120 h
Outline: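 Balb/c mice given 2.5-40 mg/kg intraperitoneally for 5 days. Weight gain and other signs of toxicity were monitored.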

[11] = tested on: MDA-MB-231; experiment: Cell cycle arrest in human MDA-MB-231 cells assessed as accumulation at sub-G1 phase at 10 uM after 24 hrs by propidium iodide staining based flow cytometric analysis (reference value: 1.4 +/- 0.03%); assay type: functional
[12] = tested on: MDA-MB-231; experiment: Induction of apoptosis in human MDA-MB-231 cells assessed as plasma membrane phospholipid phosphatidylcholine level per 1.05 X 10^7 cells at 14 uM after 24 hrs (reference value: 91 +/- 9 ug); assay type: functional
[13] = tested on: MCF7; experiment: Cytotoxicity against human MCF7 cells assessed as decrease in ATP production at 10 uM up to 72 hrs by CellTiter-Glo luminescent assay; assay type: functional, cell-based
[14] = tested on: MDA-MB-231; experiment: Induction of mitochondrial membrane disruption in human MDA-MB-231 cells assessed as mitochondrial phosphatidylglycerol level at 14 uM after 24 hrs relative to control; assay type: functional
[15] = tested on: MDA-MB-231; experiment: Antitumor activity against human MDA-MB-231 cells xenografted in ip dosed Balb/c nu/nu mouse assessed as decrease in tumor volume administered once daily 6 days per week for 32 to 38 days; assay type: functional, organism-based
Outline: (§2)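 Female nu/nu mice, 7 weeks old, n=5-8 per group. Each received 4x10⁵ cells in 100 µl by subcutaneous injection into the 4th mammary fat pad. Intraperitoneal dosing at graded doses. Body weights and tumour sizes were measured. Isolated tumour sections were stained for TUNEL (apoptosis) and Ki67 (proliferation), with DAPI nuclear stain.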

[16] = tested on: MDA-MB-231; experiment: Induction of apoptosis in human MDA-MB-231 cells assessed as mitochondrial membrane disruption at 10 uM after 6 hrs by JC-1/Hoechst 33342 staining based fluorescence microscopic assay; assay type: functional, cell-based
Outline: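 Treatment with 10 µM or DMSO for 6 h. Cells were washed twice with serum-free medium, then incubated with JC-1 in serum-free medium at 37°C for 20 min. Hoechst 33342 nuclear counterstain, then fluorescence microscopy of green monomers versus red aggregates.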

[17] = tested on: MDA-MB-231; experiment: Induction of mitochondrial membrane disruption in human MDA-MB-231 cells assessed as mitochondrial phosphatidylglycerol level at 14 uM after 24 hrs in presence of oleic acid; assay type: functional, cell-based
[18] = tested on: MDA-MB-231; experiment: Induction of apoptosis in human MDA-MB-231 cells assessed as early apoptotic cells at 10 uM after 48 hrs by annexin VFITC/7AAD staining based flow cytometry (reference value: 6.6 +/- 1.4%); assay type: functional
Outline: as §1

[19] = tested on: MDA-MB-231; experiment: Cytotoxicity against human MDA-MB-231 cells assessed as decrease in cell viability at 40 uM after 48 hrs in presence of alpha-tocopherol by crystal violet staining based assay; assay type: functional
[20] = tested on: MDA-MB-231; experiment: Antitumor activity against human MDA-MB-231 cells xenografted in Balb/c nu/nu mouse assessed as TUNEL positive cells at 2.5 to 40 mg/kg, ip qd administered 6 days per week for 32 to 38 days; assay type: functional, organism-based
Outline: as §2

[21] = tested on: MDA-MB-231; experiment: Induction of apoptosis in human MDA-MB-231 cells assessed as necrotic cells at 10 uM after 48 hrs by annexin VFITC/7AAD staining based flow cytometry (reference value: 1.5 +/- 0.2%); assay type: functional
Outline: as §1

[22] = tested on: MDA-MB-231; experiment: Induction of apoptosis in human MDA-MB-231 cells assessed as viable cells at 10 uM after 48 hrs by annexin VFITC/7AAD staining based flow cytometry (reference value: 86.2 +/- 2.3%); assay type: functional; details: MDA-MB-231, 48 h, read-out: Activity
Outline: as §1

[23] = tested on: MDA-MB-231; experiment: Cell cycle arrest in human MDA-MB-231 cells assessed as decrease in accumulation of G0G1 phase at 10 uM after 24 hrs by propidium iodide staining based flow cytometric analysis; assay type: functional
[24] = tested on: MDA-MB-231; experiment: Induction of apoptosis in human MDA-MB-231 cells assessed as increase in caspases 3/7 activity at 10 uM after 24 hrs by Caspase-Glo assay relative to control; assay type: functional
Outline: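 Executioner caspase-3/7 activity read after 24 h exposure at 10 µM and expressed relative to DMSO-treated control. Basal activity per 7.5 x 10⁴ cells was recorded. Mean±SEM of three separate experiments.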

[25] = tested on: MDA-MB-231; experiment: Cell cycle arrest in human MDA-MB-231 cells assessed as decrease in accumulation of G2M phase at 10 uM after 24 hrs by propidium iodide staining based flow cytometric analysis; assay type: functional
[26] = tested on: T47D; experiment: Cytotoxicity against human T47D cells assessed as decrease in ATP production at 10 uM up to 72 hrs by CellTiter-Glo luminescent assay; assay type: functional, cell-based
[27] = tested on: T47D; experiment: Induction of apoptosis in human T47D cells assessed as increase in caspases 3/7 activity at 10 uM after 48 hrs by Caspase-Glo assay; assay type: functional, cell-based
[28] = tested on: MDA-MB-231; experiment: Cytotoxicity against human MDA-MB-231 cells assessed as decrease in ATP production at 10 uM after 24 hrs in presence of mitochondrial permeability transition pore inhibitor cyclosporin A by CellTiter-Glo luminescent assay; assay type: functional, cell-based
Outline: (§3)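 ATP formation read in MDA-MB-231 cells co-treated with BAPTA-AM (5 or 25 µM) or with cyclosporin A (10 or 20 µM).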

[29] = tested on: MDA-MB-231; experiment: Cytotoxicity against human MDA-MB-231 cells assessed as ATP production at 10 uM after 48 hrs by CellTiter-Glo luminescent assay relative to control; assay type: functional
[30] = tested on: MDA-MB-231; experiment: Cytotoxicity against human MDA-MB-231 cells assessed as ATP production at 10 uM after 24 hrs by CellTiter-Glo luminescent assay relative to control; assay type: functional
Outline: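 MDA-MB-231 cells exposed to 10 µM for 24 h, then ATP formation measured and expressed relative to DMSO-treated control. Basal ATP per 7.5 x 10⁴ cells was recorded at 24 h. Mean±SEM from three separate experiments.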

[31] = tested on: MDA-MB-231; experiment: Cytotoxicity against human MDA-MB-231 cells assessed as decrease in ATP production at 10 uM after 24 hrs in presence of Ca2+ chelator BAPTA-AM by CellTiter-Glo luminescent assay; assay type: functional, cell-based
Outline: as §3

[32] = tested on: MDA-MB-231; experiment: Induction of reactive oxygen species in human MDA-MB-231 cells after 2 to 6 hrs by 2',7'-dichlorofluorescin dye based flow cytometric analysis; assay type: functional, cell-based
Outline: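 Pro-oxidant stress followed by flow cytometry using 2',7'-dichlorofluorescin diacetate after 2-6 h of treatment in MDA-MB-231 cells.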

[33] = tested on: MDA-MB-468; experiment: Cytotoxicity against human MDA-MB-468 cells assessed as decrease in ATP production at 10 uM up to 72 hrs by CellTiter-Glo luminescent assay; assay type: functional, cell-based
[34] = tested on: MCF7; experiment: Induction of apoptosis in human MCF7 cells assessed as increase in caspases 3/7 activity at 10 uM after 48 hrs by Caspase-Glo assay; assay type: functional, cell-based
[35] = tested on: MDA-MB-231; experiment: Antitumor activity against human MDA-MB-231 cells xenografted in Balb/c nu/nu mouse assessed as decrease in Ki67 biomarkers at 2.5 to 40 mg/kg, ip qd administered 6 days per week for 32 to 38 days by […] immunohistochemical analysis; assay type: functional, organism-based
Outline: as §2

[36] = tested on: MDA-MB-231; experiment: Induction of mitochondrial membrane disruption in human MDA-MB-231 cells assessed as mitochondrial cardiolipin level at 14 uM after 24 hrs relative to control; assay type: functional
[37] = tested on: MDA-MB-468; experiment: Induction of apoptosis in human MDA-MB-468 cells assessed as increase in caspases 3/7 activity at 10 uM after 48 hrs by Caspase-Glo assay; assay type: functional, cell-based
[38] = tested on: MDA-MB-231; experiment: Induction of apoptosis in human MDA-MB-231 cells assessed as late apoptotic cells at 10 uM after 48 hrs by annexin VFITC/7AAD staining based flow cytometry (reference value: 5.9 +/- 0.9%); assay type: functional
Outline: as §1

[39] = tested on: MDA-MB-231; experiment: Cell cycle arrest in human MDA-MB-231 cells assessed as decrease in accumulation of S phase at 10 uM after 24 hrs by propidium iodide staining based flow cytometric analysis; assay type: functional

O=C(O)CCCCCCCCCCCCCCCNC(=O)Nc1ccccc1
inactive: Activity [1] | Activity [2] | Activity [3] | Activity [4] | Activity [5] | Activity [6] | Activity [7]

O=C(O)CCCCCCCCCCCCCCCNC(=O)Nc1ccc(Cl)c(C(F)(F)F)c1
Non-Toxic: Activity [8] | Activity [10]
active: Activity [2] | Activity [13] | Activity [15] Dose-dependent effect | Activity [16] | Activity [19] | Activity [20] | Activity [23] | Activity [25] | Activity [26] | Activity [27] | Activity [28] | Activity [31] | Activity [33] | Activity [7] | Activity [35] | Activity [39]
inactive: Activity [9] | Activity [17] | Activity [32] | Activity [34] | Activity [37]
20%: Activity [11] | Activity [38]
30%: Activity [29]
72%: Activity [30]
32%: Activity [5]
203%: Activity [24]
11%: Activity [18]
5.9%: Activity [21]
88 µg: Activity [12]
62.4%: viability at 10 µM [22]
61%: Activity [14] | Activity [36]

O=C(O)CCCCCCCCCCCCCCCNC(=O)Nc1ccc(Cl)c(Cl)c1
inactive: Activity [1] | Activity [2] | Activity [3] | Activity [4] | Activity [5] | Activity [6] | Activity [7]

O=C(O)CCCCCCCCCCCCCCCNC(=O)Nc1ccc(Cl)cc1
inactive: Activity [4] | Activity [5]

Cc1ccc(NC(=O)NCCCCCCCCCCCCCCCC(=O)O)cc1
inactive: Activity [4] | Activity [5]

CCNC(=O)NCCCCCCCCCCCCCCCC(=O)O
inactive: Activity [1] | Activity [3] | Activity [4] | Activity [5] | Activity [36]
